According to ChEMBL document CHEMBL1153864, “Phase transfer catalyzed synthesis of bis-quinolines: antileishmanial activity in experimental visceral leishmaniasis and in vitro antibacterial evaluation” (Eur J Med Chem, 2009):
Values after ≈ are worked out from the molar mass of the structure shown. Active and inactive are the calls of the source. No cut-off for these calls is given here.

Assays:
[1] = system: Leishmania donovani; test: Antileishmanial activity against Leishmania donovani MHOM/IN/1983/AG83 promastigotes infected BALB/c mouse assessed as reduction in spleen parasite burden at 12.5 mg/kg, ip administered two times per week for 4 weeks relative to control; type: functional; design: scale not given: the % may be the effect or the level left; settings: route intraperitoneal
How it was run: (§1)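 BALB/c mice (4-6 weeks) were infected iv with 2 × 10^7 freshly transformed promastigotes. One month later, groups were dosed ip in 0.2% Tween 80 in PBS (0.02 M), twice weekly for one month (8 doses); controls got vehicle only. Mice were killed one month post-treatment and spleen and liver were weighed. Parasite load came from Giemsa impression smears as organ weight (mg) × amastigotes per cell nucleus × 2 × 10^5. Values are mean ± S.E. of 5 mice; unpaired t-test.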

[2] = system: Leishmania donovani; test: Antileishmanial activity against Leishmania donovani MHOM/IN/1983/AG83 promastigotes infected BALB/c mouse assessed as reduction in liver parasite burden at 12.5 mg/kg, ip administered two times per week for 4 weeks relative to control; type: functional; design: scale not given: the % may be the effect or the level left; settings: route intraperitoneal; how it was run: as §1
[3] = system: Leishmania donovani; test: Antileishmanial activity against Leishmania donovani MHOM/IN/1983/AG83 promastigotes infected BALB/c mouse assessed as reduction in liver parasite burden at 5.5 mg/kg, ip administered two times per week for 4 weeks relative to control; type: functional; design: scale not given: the % may be the effect or the level left; settings: route intraperitoneal; how it was run: as §1
[4] = system: Leishmania donovani; test: Antileishmanial activity against Leishmania donovani MHOM/IN/1983/AG83 promastigotes infected BALB/c mouse assessed as liver weight at 12.5 mg/kg, ip administered two times per week for 4 weeks; type: functional; settings: route intraperitoneal; how it was run: as §1
[5] = system: Leishmania donovani; test: Antileishmanial activity against Leishmania donovani MHOM/IN/1983/AG83 promastigotes infected BALB/c mouse assessed as spleen weight at 5.5 mg/kg, ip administered two times per week for 4 weeks; type: functional; settings: route intraperitoneal; how it was run: as §1
[6] = system: Leishmania donovani; test: Antileishmanial activity against Leishmania donovani MHOM/IN/1983/AG83 promastigotes infected BALB/c mouse assessed as liver weight at 5.5 mg/kg, ip administered two times per week for 4 weeks; type: functional; settings: route intraperitoneal; how it was run: as §1
[7] = system: Mus musculus; test: Toxicity in BALB/c mouse assessed as effect on serum glutamate oxaloacetate transaminase levels at 5.5 mg/kg, ip administered two times per week for 4 weeks; type: organism-based; design: dose 5.5 mg/kg, route intraperitoneal; settings: in vivo, 672 h
How it was run: (§2)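 Normal BALB/c mice were dosed ip twice per week for 4 weeks. Blood was collected one month after treatment, and serum SGPT and SGOT (IU/l) and blood urea (mg/dl) were measured with commercial kits and compared with untreated normal mice.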

[8] = system: Mus musculus; test: Toxicity in BALB/c mouse assessed as effect on blood urea levels at 5.5 mg/kg, ip administered two times per week for 4 weeks; type: organism-based; design: dose 5.5 mg/kg, route intraperitoneal; settings: in vivo, 672 h; how it was run: as §2
[9] = system: Mus musculus; test: Toxicity in BALB/c mouse assessed as effect on blood urea levels at 12.5 mg/kg, ip administered two times per week for 4 weeks; type: organism-based; design: dose 12.5 mg/kg, route intraperitoneal; settings: in vivo, 672 h; how it was run: as §2
[10] = system: Staphylococcus aureus; test: Antibacterial activity against Staphylococcus aureus ML6 at 10 ug/ml after 24 hrs by agar dilution method; type: functional; settings: ML6, 24 h
How it was run: (§3)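 Agar dilution MIC. Compound dissolved in sterile 0.2% DMSO, diluted in distilled water and mixed into molten nutrient agar (pH 7.2–7.4) at 5, 10, 25, 50; plate with 0.2% DMSO as control. Gram-positives grown 18 h in nutrient broth, Gram-negatives in peptone water. Stationary-phase suspension set to 0.5 McFarland, diluted 1:100, spot-inoculated at about 10^5 CFU per loopful. Plates held 24 h at 37 °C (up to 72 h if needed). MIC is the lowest level with no growth.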

[11] = system: Staphylococcus aureus; test: Antibacterial activity against Staphylococcus aureus ML145 at 25 ug/ml after 24 hrs by agar dilution method; type: functional; settings: ML145, 24 h; how it was run: as §3
[12] = system: Salmonella typhimurium; test: Antibacterial activity against Salmonella Typhimurium NCTC 74 at 50 ug/ml after 24 hrs by agar dilution method; type: functional, Salmonella enterica subsp. enterica serovar Typhimurium; settings: Salmonella enterica, NCTC 74, 24 h; how it was run: as §3
[13] = system: Shigella dysenteriae; test: Antibacterial activity against Shigella dysenteriae 6 NCTC 100/54 at 50 ug/ml after 24 hrs by agar dilution method; type: functional; settings: 6 NCTC 100/54, 24 h
[14] = system: Escherichia coli; test: Antibacterial activity against Escherichia coli K-12 Row at 10 ug/ml after 24 hrs by agar dilution method; type: functional, organism-based; how it was run: as §3
[15] = system: Escherichia coli; test: Antibacterial activity against Escherichia coli K-12 Row at 25 ug/ml after 24 hrs by agar dilution method; type: functional, organism-based; how it was run: as §3
[16] = system: Vibrio cholerae; test: Antibacterial activity against Vibrio cholerae 569B at 10 ug/ml after 24 hrs by agar dilution method; type: functional, organism-based
[17] = system: Vibrio cholerae; test: Antibacterial activity against Vibrio cholerae 582 after 24 hrs by agar dilution method; type: functional; settings: Vibrio cholerae, 582, 24 h
[18] = system: Proteus mirabilis; test: Antibacterial activity against Proteus mirabilis 7 at 50 ug/ml after 24 hrs by agar dilution method; type: functional; settings: Proteus mirabilis, 7, 24 h; how it was run: as §3
[19] = system: Proteus mirabilis; test: Antibacterial activity against Proteus mirabilis 7 after 24 hrs by agar dilution method; type: functional; settings: Proteus mirabilis, 7, 24 h; how it was run: as §3
[20] = system: Staphylococcus aureus; test: Antibacterial activity against Staphylococcus aureus ML145 at 50 ug/ml after 24 hrs by agar dilution method; type: functional; settings: ML145, 24 h; how it was run: as §3
[21] = system: Bacillus licheniformis; test: Antibacterial activity against […] Bacillus licheniformis NCTC 10341 at 50 ug/ml after 24 hrs by agar dilution method; type: functional; settings: NCTC 10341, 24 h; how it was run: as §3
[22] = system: Pseudomonas aeruginosa; test: Antibacterial activity against Pseudomonas aeruginosa ATCC 27853 at 5 ug/ml after 24 hrs by agar dilution method; type: functional, organism-based; how it was run: as §3
[23] = system: Pseudomonas aeruginosa; test: Antibacterial activity against Pseudomonas aeruginosa ATCC 27853 after 24 hrs by agar dilution method; type: functional; settings: ATCC 27853, 24 h; how it was run: as §3
[24] = system: Shigella dysenteriae; test: Antibacterial activity against Shigella dysenteriae 7 NCTC 519/66 at 10 ug/ml after 24 hrs by agar dilution method; type: functional; settings: 7 NCTC 519/66, 24 h
[25] = system: Shigella dysenteriae; test: Antibacterial activity against Shigella dysenteriae 7 NCTC 519/66 after 24 hrs by agar dilution method; type: functional; settings: 7 NCTC 519/66, 24 h
[26] = system: Leishmania donovani; test: Antileishmanial activity against Leishmania donovani MHOM/IN/1983/AG83 promastigotes assessed as induction of chromatin condensation at 2 ug/ml after 2 hrs by transmission electron microscopy; type: functional, organism-based
[27] = system: Leishmania donovani; test: Antileishmanial activity against Leishmania donovani MHOM/IN/1983/AG83 promastigotes assessed as induction of vacuolization at 11.5 ug/ml after 2 hrs by transmission electron microscopy; type: functional, organism-based
How it was run: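 Log-phase promastigotes, grown at 22 °C in M199 with 10% FBS, were exposed for 2 h to the compound; controls received 0.1% DMSO alone. Cells were then sectioned, stained on copper grids with uranyl acetate and lead acetate for 10-15 min each, and examined by TEM for ultrastructural changes.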

[28] = Down regulation of TNFalpha release Leishmania donovani MHOM/IN/1983/AG83 infected interferon gamma-stimulated golden Syrian hamster peritoneal macrophages; type: functional, cell-based; settings: Mesocricetus auratus; Macrophage
[29] = Toxicity against golden Syrian hamster peritoneal macrophages; type: cell-based, Mesocricetus auratus; settings: macrophage

**Q.** Which Activity [1] does the source give for `Clc1ccc(OCOc2ccc(Cl)c3cccnc23)c2ncccc12` here?
**A.** Its Activity is 95%.

**Q.** And the Activity [2]?
**A.** Its Activity is 98.49%.

**Q.** What about the Activity [3] of the same compound?
**A.** Its Activity is 78%.

**Q.** What about the Activity [4] of the same compound?
**A.** The Activity was 900 mg.

**Q.** What about the Activity [5] of the same compound?
**A.** The Activity was 175 mg.

**Q.** What about the Activity [6] of the same compound?
**A.** The Activity was 1120 mg.

**Q.** What about the Activity [7] of the same compound?
**A.** The Activity was “Non-toxic”.

**Q.** What about the Activity [8] of the same compound?
**A.** The Activity was “Non-toxic”.

**Q.** What about the Activity [9] of the same compound?
**A.** The Activity was “Non-toxic”.

**Q.** What about the inhibition at 10 µg/mL [10] of the same compound?
**A.** The inhibition at 10 µg/mL was 100%.

**Q.** What about the inhibition at 25 µg/mL [11] of the same compound?
**A.** Its inhibition at 25 µg/mL is 100%.

**Q.** What about the inhibition at 50 µg/mL [12] of the same compound?
**A.** Its inhibition at 50 µg/mL is 100%.

**Q.** What about the inhibition at 50 µg/mL [13] of the same compound?
**A.** Its inhibition at 50 µg/mL is 100%.

**Q.** What about the Activity [14] of the same compound?
**A.** Its Activity is “inactive”.

**Q.** And the Activity [15]?
**A.** The Activity was “inactive”.

**Q.** And the Activity [16]?
**A.** The Activity was “inactive”.

**Q.** What about the MIC [17] of the same compound?
**A.** Its MIC is 5 µg/mL (≈ 13.5 µM).

**Q.** What about the inhibition at 50 µg/mL [18] of the same compound?
**A.** The inhibition at 50 µg/mL was 100%.

**Q.** What about the MIC [19] of the same compound?
**A.** The MIC was 50 µg/mL (≈ 135 µM).

**Q.** And the inhibition at 50 µg/mL [20]?
**A.** Its inhibition at 50 µg/mL is 100%.

**Q.** What about the inhibition at 50 µg/mL [21] of the same compound?
**A.** The inhibition at 50 µg/mL was 100%.

**Q.** And the Activity [22]?
**A.** The Activity was “inactive”.

**Q.** And the MIC [23]?
**A.** The MIC was 25 µg/mL (≈ 67.3 µM).

**Q.** What about the inhibition at 10 µg/mL [24] of the same compound?
**A.** Its inhibition at 10 µg/mL is 100%.

**Q.** What about the MIC [25] of the same compound?
**A.** The MIC was 10 µg/mL (≈ 26.9 µM).

**Q.** What about the Activity [26] of the same compound?
**A.** Its Activity is “Active”.

**Q.** And the Activity [27]?
**A.** Its Activity is “Active”.

**Q.** And the Activity [28]?
**A.** The Activity was “Active”.

**Q.** And the Activity [29]?
**A.** Its Activity is > 80 µg/mL.
